The source made the active and inactive calls. The calls are words filed in the database; no cut-off is given here.
How the values were obtained:
[1] = target: T1, ATP-binding cassette sub-family C member 10 (Homo sapiens) (UniProt Q5T3U5); test: Inhibition of ABCC10 (unknown origin) assessed as reduction in BeFx-sensitive ATPase activity incubated over 20 mins by inorganic phosphate release assay
T1 sequence (whole entry): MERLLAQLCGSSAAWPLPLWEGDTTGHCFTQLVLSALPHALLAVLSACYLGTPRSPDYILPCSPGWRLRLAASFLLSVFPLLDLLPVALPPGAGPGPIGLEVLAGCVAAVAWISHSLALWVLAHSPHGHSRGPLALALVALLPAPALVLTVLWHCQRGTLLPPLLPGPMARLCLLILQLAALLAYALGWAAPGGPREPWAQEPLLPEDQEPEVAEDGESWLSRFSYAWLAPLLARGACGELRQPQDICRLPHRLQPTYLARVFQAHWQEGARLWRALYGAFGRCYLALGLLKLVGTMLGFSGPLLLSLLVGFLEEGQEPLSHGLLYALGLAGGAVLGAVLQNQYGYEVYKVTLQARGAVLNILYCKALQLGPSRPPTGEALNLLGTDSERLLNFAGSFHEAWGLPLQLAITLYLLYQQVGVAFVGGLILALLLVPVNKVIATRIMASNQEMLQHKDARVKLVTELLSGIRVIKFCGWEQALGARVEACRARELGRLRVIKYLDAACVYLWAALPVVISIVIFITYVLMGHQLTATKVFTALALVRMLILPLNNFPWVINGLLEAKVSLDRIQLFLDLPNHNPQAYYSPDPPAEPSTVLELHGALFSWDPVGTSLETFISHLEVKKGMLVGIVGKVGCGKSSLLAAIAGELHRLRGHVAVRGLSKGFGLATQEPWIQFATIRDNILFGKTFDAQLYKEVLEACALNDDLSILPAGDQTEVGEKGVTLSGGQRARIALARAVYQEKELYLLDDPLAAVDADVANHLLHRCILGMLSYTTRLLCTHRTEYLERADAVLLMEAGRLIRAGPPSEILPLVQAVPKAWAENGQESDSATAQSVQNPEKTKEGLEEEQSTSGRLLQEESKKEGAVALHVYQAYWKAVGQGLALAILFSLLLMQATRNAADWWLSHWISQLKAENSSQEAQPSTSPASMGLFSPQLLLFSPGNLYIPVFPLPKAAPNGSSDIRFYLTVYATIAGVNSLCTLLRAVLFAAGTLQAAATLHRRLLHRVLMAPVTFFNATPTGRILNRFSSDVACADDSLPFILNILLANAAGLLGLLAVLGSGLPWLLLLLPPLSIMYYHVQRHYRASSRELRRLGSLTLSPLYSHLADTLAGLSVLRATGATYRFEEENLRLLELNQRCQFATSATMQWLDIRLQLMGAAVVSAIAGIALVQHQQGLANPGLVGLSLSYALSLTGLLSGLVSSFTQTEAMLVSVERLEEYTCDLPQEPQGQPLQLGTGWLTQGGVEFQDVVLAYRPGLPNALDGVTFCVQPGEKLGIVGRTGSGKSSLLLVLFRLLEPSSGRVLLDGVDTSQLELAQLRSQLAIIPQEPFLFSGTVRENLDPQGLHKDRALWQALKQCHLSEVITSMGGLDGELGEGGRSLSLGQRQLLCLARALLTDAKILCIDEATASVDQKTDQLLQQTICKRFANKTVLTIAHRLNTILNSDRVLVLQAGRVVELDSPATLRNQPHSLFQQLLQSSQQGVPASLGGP
Method in brief: (§1)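 Membranes holding ABCC10 (5−10 μg protein) were preincubated for 5 min at 37 °C with test agent in 2× assay buffer (Tris-HCl pH 7.5, KCl, sodium azide, EGTA, ouabain, DTT) plus MgCl2. The reaction was started with 5 mM ATP and run 20 min at 37 °C, then stopped with 5% SDS. Released Pi was read colorimetrically (Lanzetta), and ABCC10 activity was taken as the BeFx-sensitive fraction.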

[2] = target: T1, ATP-binding cassette sub-family C member 10 (Homo sapiens); test: Inhibition of ABCC10 (unknown origin) expressed in HEK293 cells assessed as reversal of paclitaxel resistance at 12.5 uM after 72 hrs by MTS/PMS assay; type: cell-based
Method in brief: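 Cells used were HEK293-pcDNA3 vector control and the ABCC10 (MRP7) transfectants C17 and C18, seeded in triplicate at 5000 cells/well in DMEM with 10% FBS. Next day, paclitaxel was added at various concentrations, with or without modulator at 12.5 μM. Survival was read after 72 h of drug exposure by MTS/PMS colorimetric assay.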

[3] = target: T1, ATP-binding cassette sub-family C member 10 (Homo sapiens); test: Inhibition of ABCC10 (unknown origin) assessed as reduction in BeFx-sensitive ATPase activity at 12.5 uM incubated over 20 mins by inorganic phosphate release assay; method in brief: as §1
[4] = target: ATP-dependent translocase ABCB1 (Homo sapiens, UniProt P08183); test: Inhibition of P-gp (unknown origin) assessed as reduction in ATPase activity at 2.08 to 50 uM incubated over 20 mins by inorganic phosphate release assay
ATP-dependent translocase ABCB1, sequence (P08183 whole entry): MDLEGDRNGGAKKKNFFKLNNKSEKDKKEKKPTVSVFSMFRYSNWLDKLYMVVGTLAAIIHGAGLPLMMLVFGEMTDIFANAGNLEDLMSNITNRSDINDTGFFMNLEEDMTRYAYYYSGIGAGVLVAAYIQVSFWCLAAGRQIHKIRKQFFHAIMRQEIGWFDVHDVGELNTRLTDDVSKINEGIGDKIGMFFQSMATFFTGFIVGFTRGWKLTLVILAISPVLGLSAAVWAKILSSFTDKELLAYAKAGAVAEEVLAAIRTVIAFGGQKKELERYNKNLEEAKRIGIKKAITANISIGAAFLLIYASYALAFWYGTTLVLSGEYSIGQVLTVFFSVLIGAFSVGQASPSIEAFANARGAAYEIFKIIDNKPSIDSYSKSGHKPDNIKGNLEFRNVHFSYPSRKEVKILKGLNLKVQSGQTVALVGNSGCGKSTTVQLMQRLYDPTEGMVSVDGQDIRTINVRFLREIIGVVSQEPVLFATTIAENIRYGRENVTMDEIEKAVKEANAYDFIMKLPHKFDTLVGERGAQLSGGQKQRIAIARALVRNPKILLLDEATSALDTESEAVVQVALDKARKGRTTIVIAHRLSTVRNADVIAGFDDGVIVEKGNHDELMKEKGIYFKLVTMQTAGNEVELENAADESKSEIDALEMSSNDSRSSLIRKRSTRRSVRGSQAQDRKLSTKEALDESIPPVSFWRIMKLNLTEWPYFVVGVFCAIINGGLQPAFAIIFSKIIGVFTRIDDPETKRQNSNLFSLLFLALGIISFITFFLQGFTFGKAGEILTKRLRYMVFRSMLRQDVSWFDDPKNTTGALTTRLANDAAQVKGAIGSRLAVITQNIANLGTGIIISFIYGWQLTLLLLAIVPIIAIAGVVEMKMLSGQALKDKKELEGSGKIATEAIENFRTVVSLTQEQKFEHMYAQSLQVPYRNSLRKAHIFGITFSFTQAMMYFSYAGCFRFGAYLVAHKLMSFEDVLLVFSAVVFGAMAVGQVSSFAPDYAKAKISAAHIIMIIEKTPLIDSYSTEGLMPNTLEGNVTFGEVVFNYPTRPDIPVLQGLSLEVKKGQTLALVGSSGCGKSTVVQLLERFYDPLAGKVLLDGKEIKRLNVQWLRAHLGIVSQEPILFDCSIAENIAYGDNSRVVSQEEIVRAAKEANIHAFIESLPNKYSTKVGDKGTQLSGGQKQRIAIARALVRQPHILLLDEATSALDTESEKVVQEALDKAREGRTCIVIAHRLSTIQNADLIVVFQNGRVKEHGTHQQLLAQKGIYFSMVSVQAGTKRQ
Method in brief: (§2)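 P-gp ATPase assay run in the same way as the ABCC10 assay. Membrane protein (5−10 μg) was preincubated 5 min at 37 °C with test agent, buffer (Tris-HCl pH 7.5, KCl, azide, EGTA, ouabain, DTT) and MgCl2. The reaction was started with 5 mM ATP, run 20 min at 37 °C and quenched with SDS. Pi was measured colorimetrically.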

[5] = target: T1, ATP-binding cassette sub-family C member 10 (Homo sapiens); test: Inhibition of ABCC10 (unknown origin) assessed as reduction in BeFx-sensitive ATPase activity at 50 uM incubated over 20 mins by inorganic phosphate release assay; method in brief: as §1
[6] = target: T1, ATP-binding cassette sub-family C member 10 (Homo sapiens); test: Inhibition of ABCC10 (unknown origin) assessed as reduction in BeFx-sensitive ATPase activity at 2.08 to 50 uM incubated over 20 mins by inorganic phosphate release assay; method in brief: as §1
[7] = target: P-gp (ABCB1) ATPase activity (Homo sapiens, UniProt P08183); test: Inhibition of P-gp (unknown origin) assessed as reduction in ATPase activity at 2.08 to 6.25 uM incubated over 20 mins by inorganic phosphate release assay; method in brief: as §2
P-gp (ABCB1) ATPase activity, sequence (P08183 whole entry): as above

Compound	inhibition [6]	inhibition [2] [%]	inhibition (INH) [4]	other results
COc1ccc2cc1Oc1ccc(cc1)C[C@H]1c3c(cc4c(c3Oc3cc5c(cc3OC)CCN(C)[C@@H]5C2)OCO4)CCN1C	–	–	–	inhibition [1]: 20%
COC(=O)C1=C2Nc3ccccc3[C@@]23CCN2C[C@@H](C(C)=O)[C@@H]1C[C@H]23 [ALSTOLUCINE B]	–	50	Not Active	inhibition [3]: 40%
COC(=O)C1=C2Nc3ccccc3[C@@]23CCN2C[C@H](C(C)=O)[C@@H]1C[C@H]23 [ALSTOLUCINE F]	–	50	Not Active	inhibition [5]: 40%

Continued, in another order:

inhibition [6]	Compound	inhibition [2] [%]	inhibition (INH) [4]	other results
inactive	CCOC(=O)O[C@H](C)[C@H]1CN2CC[C@]34C(=C(C(=O)OC)[C@H]1C[C@H]23)Nc1ccccc14 [ALSTOLUCINE A]	–	Not Active	–
inactive	COC(=O)C1=C2Nc3ccccc3[C@@]23CCN2C[C@H]([C@@H](C)O)[C@@H]1C[C@H]23	–	–	inhibition at 20 min [7]: 35%

Source: ChEMBL document CHEMBL3351794, “Synthesis and biological evaluation of pentacyclic strychnos alkaloids as selective modulators of the ABCC10 (MRP7) efflux pump” (J Med Chem, 2014)
